# Screening results deposited in PubChem by several laboratories.
# The list is not random: actives were taken first. Their share in the collection is about 9.6%.
# MT stabilize HCS – microtubule stabilization, imaging screen; HeLa tubulin immunostaining HCS, 24 h; share of cells brighter than vehicle mean+2SD; % tubulin-high responders, % at 10 µM; actives 0.83% (n = 200,000);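 active means plate Z-score above 3 for both tubulin-high and condensed-nucleus cell shares, with cell loss under 80%, at 10 µM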;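 further: anti alpha tubulin signal scored within the nucleus-defined area of each cell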
# BaF3 parental – parental Ba/F3 viability inhibition as JAK2V617F counter-screen; CellTiter-Glo ATP luminescence; inhibition, % at 5.6 µM; actives 1.1% (n = 220,000); AID 1486;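 active means inhibition above a per-campaign cutoff, the mean inhibition of all tested compounds plus 3 SD, cut at about 27% in these data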;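 further: 0% = DMSO wells and 100% = JAK Inhibitor I control wells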
# Ba/F3 V617F tox – lowers viability of Ba/F3 cells expressing EpoR and JAK2V617F; ATP luminescence; inhibition, % at 5.6 µM; actives 1.1% (n = 220,000);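 active means inhibition above the campaign mean plus 3 SD over all tested compounds, cut at about 24% in these data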;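 further: cytokine-independent growth of Ba/F3 cells driven by EpoR plus mutant JAK2; 0% = DMSO-treated cells and 100% = JAK inhibitor I control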
# Lmaj promast – reduces viability of Leishmania major promastigotes | actives 9% (n = 200,000) | resazurin fluorescence viability | inhibition, % at 10 µM; in the data active means inhibition above about 50%;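 further: promastigotes grown with compound for 44 hours at 28 °C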
# b-catenin transl – alters nuclear translocation of beta-catenin in HeLa cells | AID 1665 | nuclear translocation activity, % at 5 µM | immunofluorescence imaging | actives 0.3% (n = 190,000);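 active means nuclear translocation activity above 50% at 5 µM, with a well cell count of 50 or more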;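 further: per-cell ratio of nuclear to cytoplasmic median beta-catenin stain intensity; plate controls were DMSO negative control for no effect and GSK-3 inhibitor IX positive control for full effect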
#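 test system = HeLa cells, endogenous beta-catenin | dosing = single 5 µM dose plus 0.02–20 µM confirmation series | times = compound treatment 24 h, 37°C, 5% CO2 | technique = beta-catenin immunofluorescence imaging with DAPI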
# APP 5UTR inh – APP translation inhibition; AID 1285; actives 0.82% (n = 190,000); inhibition, % at 2 µM; SH-SY5Y APP 5'UTR-luciferase reporter, luminescence;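 active means inhibition above a set limit, derived from the sample mean plus 3 SD, cut at about 45% in these data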
# Active calls of the source: *; · = not tested or not shown.
SMILES,MT stabilize HCS,BaF3 parental,Ba/F3 V617F tox,Lmaj promast,b-catenin transl,APP 5UTR inh
O=C(CSc1nnc(-c2cccs2)n1Cc1ccccc1)NCc1ccc2c(c1)OCO2,1.7,4.0,-0.6,15.1,0.9,-13.1
COc1ccc(NCc2nn(CC(=O)c3ccc(Br)cc3)c3[n+]2CCCCC3)cc1,1.1,1.6,-2.2,18.4,-2.2,-1.7
CCC(=O)Nc1cc(OC)c(NC(=O)c2ccccc2)cc1OC,2.1,2.1,-3.4,77.0*,·,8.6
Cc1c(Nc2cc(N3CCOCC3)c3nonc3c2[N+](=O)[O-])c(=O)n(-c2ccccc2)n1C,2.5,-0.7,-1.6,4.9,0.7,4.2
O=C(NCc1cn(-c2ccccc2)nc1-c1ccc(F)cc1)c1cccc([N+](=O)[O-])c1,2.2,5.0,-1.4,81.0*,3.1,-2.7
O=C(/C=C/c1cn(CC(O)CN2CCCCC2)c2ccccc12)c1cccs1 (stereo not drawn),4.2,5.8,-0.4,98.7*,6.7,10.0
CCOc1ccc(NC(=O)CN2CCN(C3c4ccccc4-c4ccccc43)CC2)cc1,3.5,8.1,-0.8,89.7*,0.4,-4.2
CC(C)N(C)NC(=S)Nc1ccccc1,1.7,8.2,2.6,62.5*,·,8.0
Cc1nn(-c2ccccc2)c(Cl)c1CN(C(=O)CCl)c1ccc(Cl)cc1,3.4,8.9,6.6,100.4*,-1.8,13.5
O=C(CN1CCN(Cc2ccccc2)CC1)N=Nc1c(O)[nH]c2ccccc12,1.6,6.4,-1.0,96.2*,-0.9,9.4
CCOc1c(Br)cc(CNC2CCCCCCC2)cc1OC,3.0,2.2,6.7,59.9*,-2.2,12.6
COc1ccc(C(c2nnnn2CCc2ccccc2)N2CCN(C3CCCC3)CC2)cc1OC (stereo not drawn),1.7,0.7,-0.8,99.6*,0.0,-4.3
Cc1cc(C)c(CSc2ncc(-c3ccc([N+](=O)[O-])cc3)[nH]2)c(C)c1,0.9,5.4,-0.1,97.1*,0.5,-2.8
C/C(=N/NC(=O)c1ccco1)c1cccc(NC(=O)c2ccc(C)o2)c1,3.2,-0.8,0.1,66.1*,·,-60.8
Cc1ccccc1NC(=S)N/N=C/c1ccc(O)cc1O,·,3.2,0.0,·,5.4,·
Cc1ccc(NC(=S)N2CCN(c3nccc(C(F)(F)F)n3)CC2)c(C)c1,·,-1.8,-1.5,·,-3.7,·
COc1cc2c(=O)n(CCCC(=O)NCC3CCCO3)c(=O)n(CC(=O)c3ccc(F)cc3)c2cc1OC (stereo not drawn),4.0,9.7,9.0,14.5,-1.5,-26.5
O=C(Nc1nc(COc2ccccc2)cs1)c1ccccc1F,2.0,6.5,-0.7,0.8,·,-17.0
CC(C)(C)NC(=O)c1cccc(NC(=O)c2ccco2)c1,3.1,4.8,5.0,33.1,-0.1,8.0
CC(C)N1CCN(CC#Cc2ccccc2)CC1CCO (stereo not drawn),1.5,8.2,-0.1,-3.3,0.9,-0.8
CCOc1c(Cl)cc(CNCC(O)c2ccccc2)cc1OC (stereo not drawn),1.4,7.4,-2.3,26.4,0.0,-13.5
Cc1cc(C(=O)CCl)c(C)n1CCc1ccc(F)cc1,1.1,-0.6,-2.1,100.4*,1.4,-1.1
C=CCNc1nc(N)c(C(=O)c2ccc3c(c2)OCO3)s1,11.6,3.2,1.6,50.2*,5.9,-45.2
CC1CCN(C(=O)/C(=C\c2cccs2)NC(=O)c2ccccc2)CC1,2.1,-2.0,-2.4,1.8,-0.7,9.9
COc1cc(/C=C(/C(=O)c2cccs2)c2nc3ccccc3[nH]2)cc(OC)c1O,6.4,1.4,13.4,100.4*,·,-20.3
SMILES,MT stabilize HCS,BaF3 parental,Ba/F3 V617F tox,Lmaj promast,b-catenin transl,APP 5UTR inh
COc1cccc(Cn2cccc(NC(=O)NC3CCCCC3)c2=O)c1,4.9,6.2,1.6,99.0*,-1.0,2.6
C=CCC(c1ccccc1F)N(CCN1CCOCC1)C(=O)Nc1cccc(Cl)c1 (stereo not drawn),1.0,0.9,-3.2,93.2*,-0.1,5.8
Oc1ccc(CN2CCCCC2)c2cccnc12,4.5,62.1*,86.2*,100.6*,-4.5,88.1*
CN1CCC(=NNC(=O)C(=O)Nc2ccccc2F)CC1,2.1,6.9,1.1,-5.2,0.7,-11.0
COC(=O)c1cccc(NC(=O)COc2cccc([N+](=O)[O-])c2)c1,4.0,9.8,0.1,11.8,-1.8,-30.7
COc1ccc(OC)c(Nc2cc(C)nc3ccccc23)c1,33.0,0.3,1.4,70.6*,2.6,-2.4
Cc1cc(-c2n[nH]c(=S)n2/N=C/C(Cl)=C/c2ccccc2)n[nH]1,3.5,2.6,-0.3,70.0*,-0.2,3.5
O=C1CC(Cc2ccccc2)C(=O)N1c1ncccn1 (stereo not drawn),1.7,7.7,3.5,-2.8,-0.1,8.1
CCCCc1nnc2c(N(C)S(=O)(=O)c3ccccc3)nc3ccccc3n12,·,2.4,6.5,·,-1.3,·
CCOc1ccc(N(CCCCO)C(=S)NC(=O)c2ccc(C)c(Br)c2)cc1,2.1,12.0,4.2,-4.8,-4.6,-13.7
CCn1c(SCC(=O)N2c3ccccc3CCc3ccccc32)nc2c1c(=O)n(C)c(=O)n2C,2.5,3.8,1.5,59.9*,·,-8.5
Cc1ccc(C(=O)Nc2c(C)n(C)n(-c3ccccc3)c2=O)cc1,2.5,5.5,-0.7,-9.5,-0.3,2.9
OC(COc1ccc2ccccc2c1Cl)CN1CCOCC1 (stereo not drawn),2.1,1.9,0.1,91.9*,-5.6,-39.9
C/C(=N/NC(=O)c1cc(C)[nH]n1)c1ccco1,·,-0.9,-2.1,·,0.5,·
Cc1ccc2nc(NC(=O)c3ccccn3)sc2c1,5.3,7.1,4.7,98.1*,1.5,22.1
Cc1ccc(S(=O)(=O)N/N=C\c2ccccc2OCc2ccccc2)cc1,24.8*,5.4,0.0,34.3,·,3.0
COc1ccc(-c2nnc(SCC(=O)Oc3ccc(C)cc3)o2)cc1,2.2,-1.0,-2.6,-2.0,-2.4,-7.8
COc1ccc(OC)c(Nc2cc(-c3ccccc3)nc(N)n2)c1,8.4,76.1*,82.7*,15.9,·,94.2*
Cc1cc(C)n(-c2ccc(C(=O)Nc3ccc(S(=O)(=O)N(C)C)cc3)cc2)n1,5.1,0.5,-3.0,10.4,-1.0,-9.3
O=S(=O)(NCc1cc(-c2ccccc2)no1)c1ccccc1Cl,2.6,5.2,0.9,-5.8,1.2,-0.4
Cc1ccc(C(=O)Nc2nc(C)c(C(=O)Nc3ccc4c(c3)CCC4)s2)cc1,2.8,9.1,3.3,-4.4,183.0*,66.1*
CCOc1ccccc1-c1nc(C(N)=O)c2[nH]c(=O)n(-c3cccc(C)c3)c2n1,3.8,3.5,3.0,64.3*,1.5,-4.8
